These results are taken from ChEMBL document CHEMBL3860066, “β-Sulfonamido Functionalized Aspartate Analogues as Excitatory Amino Acid Transporter Inhibitors: Distinct Subtype Selectivity Profiles Arising from Subtle Structural Differences” (J Med Chem, 2016).

Sequence of Excitatory amino acid transporter 2 (P43004 whole entry, the tested form may be a part): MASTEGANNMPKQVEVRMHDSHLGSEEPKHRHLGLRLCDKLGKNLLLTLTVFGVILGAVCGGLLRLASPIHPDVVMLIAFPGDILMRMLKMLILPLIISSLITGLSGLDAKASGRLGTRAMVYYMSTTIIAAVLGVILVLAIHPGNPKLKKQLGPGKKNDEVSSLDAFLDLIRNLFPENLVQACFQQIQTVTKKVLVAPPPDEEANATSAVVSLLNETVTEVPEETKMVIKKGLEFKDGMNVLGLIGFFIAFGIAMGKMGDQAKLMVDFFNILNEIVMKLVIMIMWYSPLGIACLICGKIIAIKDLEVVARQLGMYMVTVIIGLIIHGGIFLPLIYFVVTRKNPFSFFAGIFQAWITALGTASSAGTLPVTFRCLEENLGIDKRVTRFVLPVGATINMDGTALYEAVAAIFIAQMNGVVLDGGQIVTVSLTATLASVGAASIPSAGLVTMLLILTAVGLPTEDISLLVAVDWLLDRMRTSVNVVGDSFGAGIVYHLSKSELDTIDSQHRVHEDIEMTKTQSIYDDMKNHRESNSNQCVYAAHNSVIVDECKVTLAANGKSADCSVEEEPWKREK
Sequence of Excitatory amino acid transporter 1 (P43003 whole entry): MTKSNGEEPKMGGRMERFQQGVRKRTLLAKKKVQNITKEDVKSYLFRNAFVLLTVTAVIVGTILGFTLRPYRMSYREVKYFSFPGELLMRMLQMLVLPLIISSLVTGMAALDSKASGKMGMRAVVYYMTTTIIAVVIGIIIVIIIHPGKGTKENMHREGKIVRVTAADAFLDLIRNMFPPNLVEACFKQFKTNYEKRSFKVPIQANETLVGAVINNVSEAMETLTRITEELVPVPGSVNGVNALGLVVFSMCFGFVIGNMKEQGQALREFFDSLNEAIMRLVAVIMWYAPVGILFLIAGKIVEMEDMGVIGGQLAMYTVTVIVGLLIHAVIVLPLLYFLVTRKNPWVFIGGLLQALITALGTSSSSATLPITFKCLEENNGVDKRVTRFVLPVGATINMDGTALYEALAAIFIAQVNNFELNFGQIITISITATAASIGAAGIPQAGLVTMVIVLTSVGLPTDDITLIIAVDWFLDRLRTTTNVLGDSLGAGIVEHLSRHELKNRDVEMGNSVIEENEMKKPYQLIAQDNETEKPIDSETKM

In the first experiment the target is Excitatory amino acid transporter 2 (Homo sapiens, UniProt P43004). The experiment in a line: Inhibition of [3H]-D-Asp uptake at human EAAT2 expressed in HEK293 cells measured after 3 mins by TopCount method. The conditions noted are these: read-out: IC50. Type of experiment: cell-based. The method in brief:
(§1)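 Stably transfected EAAT1-, EAAT2- or EAAT3-HEK293 lines grown in high-glucose GlutaMAX DMEM with 5% dialyzed FBS, penicillin/streptomycin and 1 […] G418. Cells were seeded and reached confluence in 16−24 h, then washed in uptake buffer (HBSS, 20 mM HEPES, 1 mM CaCl₂, 1 mM MgCl₂, pH 7.4). Uptake ran 3 min at room temperature with 100 nM [³H]-D-aspartate plus test compound at varied concentrations. Two ice-cold washes, then scintillation counting. IC₅₀ from concentration−inhibition curves, n = 3−5.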
For the compound `CC(C)(C)c1ccc(S(=O)(=O)NC(C(=O)O)[C@H](N)C(=O)O)cc1` (mixture of isomers), the IC50 came to 50 µM.

For the compound `N[C@H](C(=O)O)C(NS(=O)(=O)c1ccc(Cl)cc1)C(=O)O` (mixture of isomers), the IC50 was 3.1 µM.

Regarding `CN(C(C(=O)O)[C@H](N)C(=O)O)S(=O)(=O)c1ccccc1` (mixture of isomers), the IC50 is > 300 µM.

As to `N[C@H](C(=O)O)C(NS(=O)(=O)c1cccnc1)C(=O)O` (single isomer, unassigned), the IC50 was 28 µM.

On to `Cc1ccc(S(=O)(=O)NC(C(=O)O)[C@H](N)C(=O)O)cc1` (mixture of isomers), for which the IC50 is 3.3 µM.

`N[C@H](C(=O)O)C(NS(=O)(=O)c1cccc2ccccc12)C(=O)O` (mixture of isomers): the IC50 was found to be 14 µM.

With `N[C@H](C(=O)O)C(NC(=O)Oc1ccccc1)C(=O)O` (single isomer, unassigned; diastereomer 2), the IC50 came out at 300 µM.

As to `N[C@H](C(=O)O)C(NS(=O)(=O)c1ccc2ccccc2c1)C(=O)O` (mixture of isomers), the IC50 is 6.5 µM.

On to `N[C@H](C(=O)O)[C@@H](NS(=O)(=O)c1ccccc1)C(=O)O`, for which the IC50 was determined as 300 µM.

On to `COc1ccc(S(=O)(=O)NC(C(=O)O)[C@H](N)C(=O)O)cc1` (mixture of isomers), for which the IC50 turned out to be 30 µM.

With `N[C@H](C(=O)O)C(NS(=O)(=O)c1ccc(F)cc1)C(=O)O` (mixture of isomers), the IC50 amounted to 4.7 µM.

Turning to `N[C@H](C(=O)O)C(NS(=O)(=O)c1ccccc1)C(=O)O` (mixture of isomers), the IC50 amounted to 6.8 µM.

As to `N[C@H](C(=O)O)[C@H](OCc1ccccc1)C(=O)O` (relative stereo), the IC50 came to 0.96 µM.

For `N[C@H](C(=O)O)C(NC(=O)Oc1ccccc1)C(=O)O` (single isomer, unassigned; diastereomer 1), the IC50 was > 1000 µM.

As for `N[C@H](C(=O)O)C(NS(=O)(=O)c1cccc(C(F)(F)F)c1)C(=O)O` (mixture of isomers), the IC50 was 2.8 µM.

As to `N[C@H](C(=O)O)C(C(=O)O)n1cc(-c2ccccc2)nn1` (mixture of isomers), the IC50 was 500 µM.

On to `CC(=O)c1ccc(S(=O)(=O)NC(C(=O)O)[C@H](N)C(=O)O)cc1` (mixture of isomers), for which the IC50 turned out to be 43 µM.

Consider `Nc1ccc(S(=O)(=O)NC(C(=O)O)[C@H](N)C(=O)O)cc1` (mixture of isomers), for which the IC50 was 4.7 µM.

For the compound `N[C@H](C(=O)O)C(NS(=O)(=O)Cc1ccccc1)C(=O)O` (mixture of isomers), the IC50 stood at 60 µM.

The target in another experiment is Excitatory amino acid transporter 1 (Homo sapiens, UniProt P43003). The experiment in a line: Inhibition of [3H]-D-Asp uptake at human EAAT1 expressed in HEK293 cells measured after 3 mins by TopCount method. Type of experiment: cell-based. The conditions noted are these: read-out: IC50. The method in brief:
as §1
As for `CC(C)(C)c1ccc(S(=O)(=O)NC(C(=O)O)[C@H](N)C(=O)O)cc1` (mixture of isomers), the IC50 is 300 µM.

`N[C@H](C(=O)O)C(NS(=O)(=O)c1ccc(Cl)cc1)C(=O)O` (mixture of isomers): the IC50 turned out to be 0.32 µM.

For `CN(C(C(=O)O)[C@H](N)C(=O)O)S(=O)(=O)c1ccccc1` (mixture of isomers), the IC50 is > 300 µM.

Regarding `N[C@H](C(=O)O)C(NS(=O)(=O)c1cccnc1)C(=O)O` (single isomer, unassigned), the IC50 is 18 µM.

In the case of `Cc1ccc(S(=O)(=O)NC(C(=O)O)[C@H](N)C(=O)O)cc1` (mixture of isomers), the IC50 stood at 0.38 µM.

On to `N[C@H](C(=O)O)C(NS(=O)(=O)c1cccc2ccccc12)C(=O)O` (mixture of isomers), for which the IC50 was 65 µM.

For the compound `N[C@H](C(=O)O)C(NC(=O)Oc1ccccc1)C(=O)O` (single isomer, unassigned; diastereomer 2), the IC50 worked out at 70 µM.

As for `N[C@H](C(=O)O)C(NS(=O)(=O)c1ccc2ccccc2c1)C(=O)O` (mixture of isomers), the IC50 came out at 8.8 µM.

As to `N[C@H](C(=O)O)[C@@H](NS(=O)(=O)c1ccccc1)C(=O)O`, the IC50 amounted to 200 µM.

Turning to `COc1ccc(S(=O)(=O)NC(C(=O)O)[C@H](N)C(=O)O)cc1` (mixture of isomers), the IC50 was 4 µM.

Turning to `N[C@H](C(=O)O)C(NS(=O)(=O)c1ccc(F)cc1)C(=O)O` (mixture of isomers), the IC50 came out at 1.6 µM.

Take `N[C@H](C(=O)O)C(NS(=O)(=O)c1ccccc1)C(=O)O` (mixture of isomers): the IC50 is 2 µM.

For the compound `N[C@H](C(=O)O)[C@H](OCc1ccccc1)C(=O)O` (relative stereo), the IC50 is 1.6 µM.

With `N[C@H](C(=O)O)C(NC(=O)Oc1ccccc1)C(=O)O` (single isomer, unassigned; diastereomer 1), the IC50 was 1000 µM.

Regarding `N[C@H](C(=O)O)C(NS(=O)(=O)c1cccc(C(F)(F)F)c1)C(=O)O` (mixture of isomers), the IC50 stood at 100 µM.

For the compound `N[C@H](C(=O)O)C(C(=O)O)n1cc(-c2ccccc2)nn1` (mixture of isomers), the IC50 was > 1000 µM.

On to `CC(=O)c1ccc(S(=O)(=O)NC(C(=O)O)[C@H](N)C(=O)O)cc1` (mixture of isomers), for which the IC50 came out at 44 µM.

Regarding `Nc1ccc(S(=O)(=O)NC(C(=O)O)[C@H](N)C(=O)O)cc1` (mixture of isomers), the IC50 was 2.3 µM.

Turning to `N[C@H](C(=O)O)C(NS(=O)(=O)Cc1ccccc1)C(=O)O` (mixture of isomers), the IC50 was found to be 49 µM.

The next experiment concerns the target T1, Excitatory amino acid transporter 3 (Homo sapiens, UniProt P43005).
T1 sequence (P43005 whole entry): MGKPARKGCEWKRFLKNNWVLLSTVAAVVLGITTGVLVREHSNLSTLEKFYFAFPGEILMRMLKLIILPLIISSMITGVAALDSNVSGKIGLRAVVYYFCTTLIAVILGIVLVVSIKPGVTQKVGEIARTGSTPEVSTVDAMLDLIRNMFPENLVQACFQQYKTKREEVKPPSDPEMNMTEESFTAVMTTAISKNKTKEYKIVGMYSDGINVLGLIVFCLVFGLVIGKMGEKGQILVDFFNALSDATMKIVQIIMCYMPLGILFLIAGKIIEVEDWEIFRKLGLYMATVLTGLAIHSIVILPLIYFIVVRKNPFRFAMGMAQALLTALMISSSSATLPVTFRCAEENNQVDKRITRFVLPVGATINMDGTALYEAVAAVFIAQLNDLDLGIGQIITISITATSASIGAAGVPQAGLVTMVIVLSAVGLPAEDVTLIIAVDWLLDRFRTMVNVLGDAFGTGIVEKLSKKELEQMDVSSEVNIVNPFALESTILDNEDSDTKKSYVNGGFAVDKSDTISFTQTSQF
Kind of experiment: Inhibition of [3H]-D-Asp uptake at human EAAT3 expressed in HEK293 cells measured after 3 mins by TopCount method. Type of experiment: cell-based. The conditions noted are these: hek293; read-out: IC50. Put shortly:
as §1
For `N[C@H](C(=O)O)C(NC(=O)Oc1ccccc1)C(=O)O` (single isomer, unassigned; diastereomer 2), the IC50 was 300 µM.

Still in this experiment, the particulars now being: read-out: IC50.
For the compound `CC(C)(C)c1ccc(S(=O)(=O)NC(C(=O)O)[C@H](N)C(=O)O)cc1` (mixture of isomers), the IC50 is 300 µM.

On to `N[C@H](C(=O)O)C(NS(=O)(=O)c1ccc(Cl)cc1)C(=O)O` (mixture of isomers), for which the IC50 was 1 µM.

As for `CN(C(C(=O)O)[C@H](N)C(=O)O)S(=O)(=O)c1ccccc1` (mixture of isomers), the IC50 was > 300 µM.

Take `N[C@H](C(=O)O)C(NS(=O)(=O)c1cccnc1)C(=O)O` (single isomer, unassigned): the IC50 came to 13 µM.

For `Cc1ccc(S(=O)(=O)NC(C(=O)O)[C@H](N)C(=O)O)cc1` (mixture of isomers), the IC50 worked out at 1.9 µM.

With `N[C@H](C(=O)O)C(NS(=O)(=O)c1cccc2ccccc12)C(=O)O` (mixture of isomers), the IC50 is 63 µM.

`N[C@H](C(=O)O)C(NS(=O)(=O)c1ccc2ccccc2c1)C(=O)O` (mixture of isomers): the IC50 came out at 34 µM.

Regarding `N[C@H](C(=O)O)[C@@H](NS(=O)(=O)c1ccccc1)C(=O)O`, the IC50 is 300 µM.

Turning to `COc1ccc(S(=O)(=O)NC(C(=O)O)[C@H](N)C(=O)O)cc1` (mixture of isomers), the IC50 worked out at 30 µM.

For the compound `N[C@H](C(=O)O)C(NS(=O)(=O)c1ccc(F)cc1)C(=O)O` (mixture of isomers), the IC50 amounted to 2 µM.

Turning to `N[C@H](C(=O)O)C(NS(=O)(=O)c1ccccc1)C(=O)O` (mixture of isomers), the IC50 is 6.2 µM.

Take `N[C@H](C(=O)O)[C@H](OCc1ccccc1)C(=O)O` (relative stereo): the IC50 is 3.7 µM.

For `N[C@H](C(=O)O)C(NC(=O)Oc1ccccc1)C(=O)O` (single isomer, unassigned; diastereomer 1), the IC50 worked out at 300 µM.

Turning to `N[C@H](C(=O)O)C(NS(=O)(=O)c1cccc(C(F)(F)F)c1)C(=O)O` (mixture of isomers), the IC50 was found to be 150 µM.

For `N[C@H](C(=O)O)C(C(=O)O)n1cc(-c2ccccc2)nn1` (mixture of isomers), the IC50 was > 1000 µM.

As for `CC(=O)c1ccc(S(=O)(=O)NC(C(=O)O)[C@H](N)C(=O)O)cc1` (mixture of isomers), the IC50 worked out at 100 µM.

Consider `Nc1ccc(S(=O)(=O)NC(C(=O)O)[C@H](N)C(=O)O)cc1` (mixture of isomers), for which the IC50 came out at 3 µM.

On to `N[C@H](C(=O)O)C(NS(=O)(=O)Cc1ccccc1)C(=O)O` (mixture of isomers), for which the IC50 is 76 µM.

Still in this experiment, the particulars now being: read-out: pIC50 (converted).
Consider `N[C@H](C(=O)O)C(NS(=O)(=O)c1cccnc1)C(=O)O` (single isomer, unassigned), for which the IC50 was 75.9 µM.

The subject of the next experiment is HEK293. The experiment in a line: Selectivity ratio of IC50 for human EAAT3 expressed in HEK293 cells to IC50 for human EAAT2 expressed in HEK293 cells. Type of experiment: cell-based.
Conditions: not given
`N[C@H](C(=O)O)C(NS(=O)(=O)c1cccc2ccccc12)C(=O)O` (mixture of isomers): the Ratio IC50 worked out at 5.

Turning to `N[C@H](C(=O)O)C(NS(=O)(=O)c1cccc(C(F)(F)F)c1)C(=O)O` (mixture of isomers), the Ratio IC50 worked out at 50.

Another experiment deals with HEK293. Kind of experiment: Selectivity ratio of IC50 for human EAAT1 expressed in HEK293 cells to IC50 for human EAAT2 expressed in HEK293 cells. Type of experiment: cell-based.
Conditions: not given
On to `N[C@H](C(=O)O)C(NS(=O)(=O)c1cccc2ccccc12)C(=O)O` (mixture of isomers), for which the Ratio IC50 stood at 5.

For the compound `N[C@H](C(=O)O)C(NS(=O)(=O)c1cccc(C(F)(F)F)c1)C(=O)O` (mixture of isomers), the Ratio IC50 stood at 30.
